Measured values as given in ChEMBL document CHEMBL5107948, “Activity-based protein profiling reveals deubiquitinase and aldehyde dehydrogenase targets of a cyanopyrrolidine probe” (RSC Med Chem, 2021).
Calls of active or inactive are those of the source. The calls are words filed in the database; no cut-off is given here.

Columns and labels:
Format in all cases: cell-based
[1] = biological target: 4-trimethylaminobutyraldehyde dehydrogenase (Homo sapiens) (UniProt P49189); experiment: Inhibition of ALDH9A1 in human HEK293 cells at 250 nM in presence of ABP MT16-205 by Competitive pulldown based immunoblotting analysis
Summary of the method: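 Lysates AzTB-clicked, streptavidin bead pulldown (2 h RT), boiled elution, SDS-PAGE. Target detected by immunoblot: 3% BSA/TBS-T block, primary antibody 1.5 h RT or overnight at 4 °C, HRP secondary, chemiluminescence.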

[2] = biological target: T1, Aldehyde dehydrogenase, mitochondrial (Homo sapiens) (UniProt P05091); experiment: Binding affinity to ALDH2 in human HEK293 cells at 130 to 500 nM in presence of ABP MT16-205 by LFQ-NanoLC-MS/MS analysis; conditions: dose 130-500 nM, DDE = dose-dependent effect
T1 sequence (whole entry): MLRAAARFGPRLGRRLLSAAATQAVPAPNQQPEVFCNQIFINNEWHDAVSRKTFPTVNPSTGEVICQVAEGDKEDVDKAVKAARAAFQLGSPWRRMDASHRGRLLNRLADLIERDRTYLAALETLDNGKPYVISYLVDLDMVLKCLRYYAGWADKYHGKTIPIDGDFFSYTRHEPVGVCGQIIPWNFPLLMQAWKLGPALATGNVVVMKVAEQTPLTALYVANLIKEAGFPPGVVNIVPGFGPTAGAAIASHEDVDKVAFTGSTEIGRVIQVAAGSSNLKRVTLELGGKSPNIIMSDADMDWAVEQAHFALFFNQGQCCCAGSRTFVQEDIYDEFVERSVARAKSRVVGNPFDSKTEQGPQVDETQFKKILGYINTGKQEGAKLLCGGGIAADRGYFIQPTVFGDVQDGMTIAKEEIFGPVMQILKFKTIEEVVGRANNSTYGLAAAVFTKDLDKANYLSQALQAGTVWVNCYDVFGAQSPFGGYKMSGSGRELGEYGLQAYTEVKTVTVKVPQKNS
Summary of the method: (§1)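 Competition format: HEK293 cells pre-treated 1 h with competitor or DMSO, then exposed to ABP MT16-205. Lysis in PBS/Triton/SDS buffer, AzRB click ligation, NeutrAvidin pulldown, on-bead TCEP/chloroacetamide treatment and overnight tryptic digestion. Label-free LC-MS/MS; two-sample t-test versus control (n=3, permutation FDR 0.01, S0=1).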

[3] = biological target: T2, Glutamine amidotransferase-like class 1 domain-containing protein 3, mitochondrial (Homo sapiens) (UniProt P0DPI2); experiment: Binding affinity to GATD3A in human HEK293 cells at 130 to 500 nM in presence of ABP MT16-205 by LFQ-NanoLC-MS/MS analysis; conditions: dose 130-500 nM, DDE = dose-dependent effect; summary of the method: as §1
T2 sequence (whole entry): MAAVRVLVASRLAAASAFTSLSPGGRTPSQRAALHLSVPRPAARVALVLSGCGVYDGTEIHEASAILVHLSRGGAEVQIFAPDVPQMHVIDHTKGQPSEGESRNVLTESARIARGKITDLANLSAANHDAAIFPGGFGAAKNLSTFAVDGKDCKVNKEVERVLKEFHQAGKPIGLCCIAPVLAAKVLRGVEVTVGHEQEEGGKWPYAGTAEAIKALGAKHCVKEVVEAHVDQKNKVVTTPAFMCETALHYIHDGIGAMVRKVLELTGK

[4] = biological target: Ubiquitin carboxyl-terminal hydrolase isozyme L1 (Homo sapiens) (UniProt P09936); experiment: Binding affinity to UCHL1 in human HEK293 cells assessed as fold change at 130 nM incubated for 3 to 6 hrs by LFQ-chemical proteomics analysis; conditions: time 3-6 hrs
Summary of the method: (§2)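 HEK293 cells exposed to alkyne ABP or DMSO for 3, 6 or 18 h, washed, lysed in PBS/1% Triton X-100/0.1% SDS. Lysates (400 µg, biological triplicates) CuAAC-ligated to AzRB (100 µM, CuSO4 1 mM, TCEP 1 mM, TBTA 100 µM, 1 h RT). NeutrAvidin enrichment, on-bead TCEP/CAA reduction-alkylation, overnight trypsin digest at 37 °C, LC-MS/MS label-free quantification. Two-sample t-test against DMSO (n=3, permutation FDR 0.01, S0=1).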

[5] = biological target: T1, Aldehyde dehydrogenase, mitochondrial (Homo sapiens); experiment: Binding affinity to ALDH2 in human HEK293 cells assessed as fold change at 130 nM incubated for 3 to 6 hrs by LFQ-chemical proteomics analysis; conditions: time 3-6 hrs; summary of the method: as §2
[6] = biological target: Aldehyde dehydrogenase family 3 member A2 (Homo sapiens) (UniProt P51648); experiment: Binding affinity to ALDH3A2 in human HEK293 cells assessed as fold change at 130 nM incubated for 3 to 6 hrs by LFQ-chemical proteomics analysis; conditions: time 3-6 hrs; summary of the method: as §2
[7] = biological target: T2, Glutamine amidotransferase-like class 1 domain-containing protein 3, mitochondrial (Homo sapiens); experiment: Binding affinity to GATD3A in human HEK293 cells assessed as fold change at 30 nM incubated for 3 to 18 hrs by LFQ-chemical proteomics analysis; conditions: time 3-18 hrs; summary of the method: as §2
HEK293 = experiment: Binding affinity to ALDH in human HEK293 cells assessed as fold change at 30 nM incubated for 3 to 18 hrs by LFQ-chemical proteomics analysis; conditions: time 3-18 hrs; summary of the method: as §2

Sequence of Aldehyde dehydrogenase family 3 member A2 (Homo sapiens) (P51648 whole entry): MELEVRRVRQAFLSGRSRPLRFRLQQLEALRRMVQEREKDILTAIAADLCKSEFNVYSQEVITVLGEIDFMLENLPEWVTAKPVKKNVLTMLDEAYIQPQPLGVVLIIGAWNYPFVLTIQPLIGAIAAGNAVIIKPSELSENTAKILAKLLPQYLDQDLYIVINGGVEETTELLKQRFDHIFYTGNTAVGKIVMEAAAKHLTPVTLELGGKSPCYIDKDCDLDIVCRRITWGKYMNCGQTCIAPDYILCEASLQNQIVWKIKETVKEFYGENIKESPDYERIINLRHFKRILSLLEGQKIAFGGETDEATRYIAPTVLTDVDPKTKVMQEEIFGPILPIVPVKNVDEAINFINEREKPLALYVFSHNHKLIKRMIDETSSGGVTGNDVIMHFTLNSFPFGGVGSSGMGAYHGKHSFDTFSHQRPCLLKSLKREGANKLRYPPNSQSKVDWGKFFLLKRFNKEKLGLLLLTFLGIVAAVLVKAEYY
Sequence of 4-trimethylaminobutyraldehyde dehydrogenase (Homo sapiens) (P49189 whole entry): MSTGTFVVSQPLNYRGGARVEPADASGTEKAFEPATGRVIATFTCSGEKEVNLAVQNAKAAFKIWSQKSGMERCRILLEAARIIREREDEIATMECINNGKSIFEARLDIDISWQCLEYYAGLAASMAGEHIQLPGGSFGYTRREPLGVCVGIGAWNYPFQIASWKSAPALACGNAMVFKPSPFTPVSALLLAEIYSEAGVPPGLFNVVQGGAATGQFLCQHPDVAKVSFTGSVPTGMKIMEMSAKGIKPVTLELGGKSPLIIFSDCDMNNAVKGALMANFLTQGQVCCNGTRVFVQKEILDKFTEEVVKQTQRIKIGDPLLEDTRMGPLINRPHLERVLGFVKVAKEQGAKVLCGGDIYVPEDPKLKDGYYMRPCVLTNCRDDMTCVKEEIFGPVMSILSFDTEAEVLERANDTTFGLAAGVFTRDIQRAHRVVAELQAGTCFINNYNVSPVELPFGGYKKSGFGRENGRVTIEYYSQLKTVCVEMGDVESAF
Sequence of Ubiquitin carboxyl-terminal hydrolase isozyme L1 (Homo sapiens) (P09936 whole entry, looked up): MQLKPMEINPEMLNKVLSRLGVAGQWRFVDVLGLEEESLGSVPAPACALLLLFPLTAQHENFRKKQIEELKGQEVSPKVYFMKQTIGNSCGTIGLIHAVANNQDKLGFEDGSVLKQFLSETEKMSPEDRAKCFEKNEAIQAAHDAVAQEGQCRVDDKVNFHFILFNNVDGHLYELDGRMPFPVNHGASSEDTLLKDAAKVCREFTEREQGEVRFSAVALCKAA

inhibition [1] | Activity [2] | Activity [3] | fold change (FC) [4] | fold change (FC) [5] | fold change (FC) [6] | fold change (FC) [7] | SMILES | fold change (FC) (HEK293)
Active | Dde | Dde |  |  |  |  | N#CN1CC[C@H](C(=O)Nc2ncc(-c3ccccc3)s2)C1 | 
 |  |  | > 64 | > 64 | > 64 | > 16 | C#Cc1ccc(-c2cnc(NC(=O)[C@H]3CCN(C#N)C3)s2)cc1 | > 16
